Active and inactive are the calls of the source. No cut-off for these calls is given here.
Tests used:
[1] = test system: Colletotrichum acutatum; assay: Antifungal activity against Colletotrichum acutatum assessed as size of growth inhibitory zone at concentration of 2 mM in volume of 10 ul of acetone measured after 4 days by TLC based direct bioautography assay; assay type: functional
How it was run: (§1)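 Direct TLC bioautography on silica plates, dose–response from 2 to 12 µL of a 2 mM solution spotted per plate. Benomyl, cyprodinil, azoxystrobin and captan served as standards at 2 µL of 2 mM in ethanol. Inhibitory zone size was measured 4 days after treatment. Experiments were repeated multiple times, and mean zones were compared by ANOVA with Fisher's protected LSD (P 0.05).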

[2] = test system: Colletotrichum fragariae; assay: Antifungal activity against Colletotrichum fragariae assessed as growth inhibition at 0.3 to 30 uM after 72 hr by 96-well microdilution broth assay; assay type: functional, organism-based
How it was run: (§2)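 96-well microdilution broth dose–response. Final treatment concentrations were 0.3, 3.0 and 30.0 µM, alongside an azoxystrobin fungicide standard. Plates were lidded and incubated in a growth chamber, and growth was read as absorbance at 620 nm. Each concentration was run in duplicate, with three independent experiments. Results are reported as mean growth inhibition with standard errors for each fungus and dose.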

[3] = test system: Colletotrichum fragariae; assay: Antifungal activity against Colletotrichum fragariae assessed as size of growth inhibitory zone at concentration of 2 mM in volume of 6 ul of acetone measured after 4 days by TLC based direct bioautography assay; assay type: functional; how it was run: as §1
[4] = test system: Colletotrichum fragariae; assay: Antifungal activity against Colletotrichum fragariae assessed as size of growth inhibitory zone at concentration of 2 mM in volume of 2 ul of acetone measured after 4 days by TLC based direct bioautography assay; assay type: functional; how it was run: as §1
[5] = test system: Colletotrichum fragariae; assay: Antifungal activity against Colletotrichum fragariae assessed as size of growth inhibitory zone at concentration of 2 mM in volume of 12 ul of acetone measured after 4 days by TLC based direct bioautography assay; assay type: functional; how it was run: as §1
[6] = test system: Colletotrichum acutatum; assay: Antifungal activity against Colletotrichum acutatum assessed as size of growth inhibitory zone at concentration of 2 mM in volume of 4 ul of acetone measured after 4 days by TLC based direct bioautography assay; assay type: functional; how it was run: as §1
[7] = test system: Botrytis cinerea; assay: Antifungal activity against Botryotinia fuckeliana assessed as growth inhibition at 0.3 uM after 72 hr by 96-well microdilution broth assay; assay type: functional; settings: read-out: GI; how it was run: as §2
[8] = test system: Colletotrichum gloeosporioides; assay: Antifungal activity against Colletotrichum gloeosporioides assessed as size of growth inhibitory zone at concentration of 2 mM in volume of 2 ul of acetone measured after 4 days by TLC based direct bioautography assay; assay type: functional; how it was run: as §1
[9] = test system: Colletotrichum fragariae; assay: Antifungal activity against Colletotrichum fragariae assessed as size of growth inhibitory zone at concentration of 2 mM in volume of 8 ul of acetone measured after 4 days by TLC based direct bioautography assay; assay type: functional; how it was run: as §1
[10] = test system: Colletotrichum acutatum; assay: Antifungal activity against Colletotrichum acutatum assessed as size of growth inhibitory zone at concentration of 2 mM in volume of 12 ul of acetone measured after 4 days by TLC based direct bioautography assay; assay type: functional; how it was run: as §1
[11] = test system: Colletotrichum fragariae; assay: Antifungal activity against Colletotrichum fragariae assessed as size of growth inhibitory zone at concentration of 2 mM in volume of 4 ul of acetone measured after 4 days by TLC based direct bioautography assay; assay type: functional; how it was run: as §1
[12] = test system: Colletotrichum gloeosporioides; assay: Antifungal activity against Colletotrichum gloeosporioides assessed as size of growth inhibitory zone at concentration of 2 mM in volume of 10 ul of acetone measured after 4 days by TLC based direct bioautography assay; assay type: functional; how it was run: as §1
[13] = test system: Colletotrichum fragariae; assay: Antifungal activity against Colletotrichum fragariae assessed as size of growth inhibitory zone at concentration of 2 mM in volume of 10 ul of acetone measured after 4 days by TLC based direct bioautography assay; assay type: functional; how it was run: as §1
[14] = test system: Colletotrichum acutatum; assay: Antifungal activity against Colletotrichum acutatum assessed as size of growth inhibitory zone at concentration of 2 mM in volume of 6 ul of acetone measured after 4 days by TLC based direct bioautography assay; assay type: functional; how it was run: as §1
[15] = test system: Colletotrichum gloeosporioides; assay: Antifungal activity against Colletotrichum gloeosporioides assessed as size of growth inhibitory zone at concentration of 2 mM in volume of 12 ul of acetone measured after 4 days by TLC based direct bioautography assay; assay type: functional; how it was run: as §1
[16] = test system: Colletotrichum acutatum; assay: Antifungal activity against Colletotrichum acutatum assessed as growth inhibition at 0.3 to 30 uM after 72 hr by 96-well microdilution broth assay; assay type: functional, organism-based; how it was run: as §2
[17] = test system: Colletotrichum acutatum; assay: Antifungal activity against Colletotrichum acutatum assessed as size of growth inhibitory zone at concentration of 2 mM in volume of 8 ul of acetone measured after 4 days by TLC based direct bioautography assay; assay type: functional; how it was run: as §1
[18] = test system: Fusarium oxysporum; assay: Antifungal activity against Fusarium oxysporum assessed as growth inhibition at 0.3 to 30 uM after 72 hr by 96-well microdilution broth assay; assay type: functional, organism-based; how it was run: as §2
[19] = test system: Colletotrichum gloeosporioides; assay: Antifungal activity against Colletotrichum gloeosporioides assessed as size of growth inhibitory zone at concentration of 2 mM in volume of 8 ul of acetone measured after 4 days by TLC based direct bioautography assay; assay type: functional; how it was run: as §1
[20] = test system: Colletotrichum gloeosporioides; assay: Antifungal activity against Colletotrichum gloeosporioides assessed as size of growth inhibitory zone at concentration of 2 mM in volume of 4 ul of acetone measured after 4 days by TLC based direct bioautography assay; assay type: functional; how it was run: as §1
[21] = test system: Colletotrichum gloeosporioides; assay: Antifungal activity against Colletotrichum gloeosporioides assessed as size of growth inhibitory zone at concentration of 2 mM in volume of 6 ul of acetone measured after 4 days by TLC based direct bioautography assay; assay type: functional; how it was run: as §1
[22] = test system: Botrytis cinerea; assay: Antifungal activity against Botryotinia fuckeliana assessed as growth inhibition at 3.0 uM after 72 hr by 96-well microdilution broth assay; assay type: functional; settings: read-out: GI; how it was run: as §2
[23] = test system: Colletotrichum acutatum; assay: Antifungal activity against Colletotrichum acutatum assessed as size of growth inhibitory zone at concentration of 2 mM in volume of 2 ul of acetone measured after 4 days by TLC based direct bioautography assay; assay type: functional; how it was run: as §1
[24] = test system: Phomopsis obscurans; assay: Antifungal activity against Phomopsis obscurans assessed as growth inhibition at 0.3 to 30 uM after 72 hr by 96-well microdilution broth assay; assay type: functional, organism-based; settings: Paraphomopsis obscurans; how it was run: as §2
[25] = test system: Colletotrichum gloeosporioides; assay: Antifungal activity against Colletotrichum gloeosporioides assessed as growth inhibition at 0.3 to 30 uM after 72 hr by 96-well microdilution broth assay; assay type: functional, organism-based; how it was run: as §2
[26] = test system: Colletotrichum acutatum; assay: Antifungal activity against Colletotrichum acutatum assessed as diffuse inhibitory zone at concentration of 2 mM in volume of 2 ul of EtOH measured after 4 days by TLC based direct bioautography assay; assay type: functional, organism-based
How it was run: (§3)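 Direct TLC bioautography on silica plates against Colletotrichum species. Technical-grade fungicide standards (without formulation) were spotted at 2 µL of 2 mM in 95% ethanol. Inhibitory zone size was read 4 days after treatment. Diffuse zones were taken to mark suppressive activity. Values are means and standard deviations of zone size, with means separated by ANOVA and Fisher's protected LSD (P = 0.05).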

[27] = test system: Colletotrichum gloeosporioides; assay: Antifungal activity against Colletotrichum gloeosporioides assessed as diffuse inhibitory zone at concentration of 2 mM in volume of 2 ul of EtOH measured after 4 days by TLC based direct bioautography assay; assay type: functional, organism-based; how it was run: as §3
[28] = test system: Colletotrichum fragariae; assay: Antifungal activity against Colletotrichum fragariae assessed as size of growth inhibitory zone at concentration of 2 mM in volume of 2 ul of EtOH measured after 4 days by TLC based direct bioautography assay; assay type: functional; how it was run: as §3
[29] = test system: Colletotrichum gloeosporioides; assay: Antifungal activity against Colletotrichum gloeosporioides assessed as size of growth inhibitory zone at concentration of 2 mM in volume of 2 ul of EtOH measured after 4 days by TLC based direct bioautography assay; assay type: functional; how it was run: as §3
[30] = test system: Colletotrichum acutatum; assay: Antifungal activity against Colletotrichum acutatum assessed as size of growth inhibitory zone at concentration of 2 mM in volume of 2 ul of EtOH measured after 4 days by TLC based direct bioautography assay; assay type: functional; how it was run: as §3
[31] = test system: Botrytis cinerea; assay: Antifungal activity against Botryotinia fuckeliana assessed as growth inhibition at 30 uM by 96-well microdilution broth assay; assay type: functional; settings: read-out: GI; how it was run: as §2

Q: How did the Activity [1] turn out when CC(C)=CCC[C@](C)(O)[C@@H]1CC=C(C)CC1 (relative stereo) [LEVOMENOL] was run?
A: 9.5 mm

Q: And the “growth inhibition (GI)” value [2]?
A: inactive

Q: What about the Activity [3] of the same molecule?
A: 7 mm

Q: And the Activity [4]?
A: 5 mm

Q: What about the Activity [5] of the same molecule?
A: 11.5 mm

Q: What about the Activity [6] of the same molecule?
A: 8 mm

Q: What about the inhibition of growth at 0.3 µM [7] of the same molecule?
A: 46.5%

Q: And the Activity [8]?
A: 5 mm

Q: What about the Activity [9] of the same molecule?
A: 8 mm

Q: What about the Activity [10] of the same molecule?
A: 11 mm

Q: And the Activity [11]?
A: 6.5 mm

Q: And the Activity [12]?
A: 9 mm

Q: And the Activity [13]?
A: 9.5 mm

Q: What about the Activity [14] of the same molecule?
A: 7.5 mm

Q: And the Activity [15]?
A: 11.5 mm

Q: What about the “growth inhibition (GI)” value [16] of the same molecule?
A: inactive

Q: What about the Activity [17] of the same molecule?
A: 7.5 mm

Q: What about the “growth inhibition (GI)” value [18] of the same molecule?
A: inactive

Q: And the Activity [19]?
A: 8 mm

Q: What about the Activity [20] of the same molecule?
A: 5.5 mm

Q: What about the Activity [21] of the same molecule?
A: 7.5 mm

Q: What about the inhibition of growth at 3 µM [22] of the same molecule?
A: 47.3%

Q: What about the Activity [23] of the same molecule?
A: 5.5 mm

Q: And the “growth inhibition (GI)” value [24]?
A: inactive

Q: What about the “growth inhibition (GI)” value [25] of the same molecule?
A: inactive

Q: How did the inhibition [26] turn out when CO/C=C(/C(=O)OC)c1ccccc1Oc1cc(Oc2ccccc2C#N)ncn1 [AZOXYSTROBIN] was run?
A: Active

Q: And the inhibition [27]?
A: Active

Q: And the Activity [28]?
A: 23 mm

Q: CCCCNC(=O)n1c(NC(=O)OC)nc2ccccc21 [BENOMYL] was tested. Which inhibition [26] did it give?
A: Active

Q: What about the inhibition [27] of the same molecule?
A: Active

Q: And the Activity [28]?
A: 21.3 mm

Q: Which results are given for C=C1CCC[C@]2(C)CC[C@@H](C(C)(C)O)C[C@@H]12 [BETA-EUDESMOL]?
A: Activity [6]: 0 mm; Activity [11]: 0 mm; Activity [20]: 0 mm

Q: Which results are given for C=C1C=CC(C(C)C)CC1 (stereo not drawn) [BETA-PHELLANDRENE]?
A: Activity [6]: 0 mm; Activity [11]: 0 mm; Activity [20]: 0 mm

Q: Which results are given for C=C1CCC2CC1C2(C)C (stereo not drawn) [BETA-PINENE]?
A: Activity [6]: 0 mm; Activity [11]: 0 mm; Activity [20]: 0 mm

Q: Which Activity [29] does the source give for O=C1C2CC=CCC2C(=O)N1SC(Cl)(Cl)Cl (stereo not given) [CAPTAN] here?
A: 18.9 mm

Q: And the Activity [30]?
A: 11.5 mm

Q: What about the Activity [28] of the same molecule?
A: 15 mm

Q: How did the inhibition of growth at 30 µM [31] turn out when Cc1ccc(C(C)C)cc1O [CARVACROL] was run?
A: 36.9%

Q: For Cc1cc(C2CC2)nc(Nc2ccccc2)n1 [CYPRODINIL], which inhibition [26] is on record?
A: Active

Q: And the inhibition [27]?
A: Active

Q: What about the Activity [28] of the same molecule?
A: 23 mm

Q: What does the source list for CCCCCCCCCCCCCCCC(=O)O [PALMITIC ACID]?
A: Activity [6]: 0 mm; Activity [11]: 0 mm; Activity [20]: 0 mm

Reference: ChEMBL document CHEMBL3044643, “Chemical composition and antifungal activity of Arnica longifolia, Aster hesperius, and Chrysothamnus nauseosus essential oils” (2007)
